Results as given in ChEMBL document CHEMBL1781959, “Synthesis and in vitro antitumor activity of substituted quinazoline and quinoxaline derivatives: search for anticancer agent” (Eur J Med Chem, 2011).

Tests used:
[1] = test system: A549; experiment: Cytotoxicity against human A549 cells after 48 hrs by SRB assay; assay type: cell-based; settings: a549, 48 h
Summary of the method: (§1)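 NCI-60 five-dose screen in RPMI 1640 with 5% FBS and 2 mM L-glutamine; 5000–40,000 cells/well, 24 h pre-incubation. DMSO stocks diluted to 0.01, 0.1, 1, 10 and 100 μM final; 48 h at 37 °C, 5% CO2. Fixed with TCA (10% final adherent, 16% suspension), stained with 0.4% SRB, A515. GI50, TGI and LC50 taken from time-zero, control and test absorbances.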

[2] = test system: OVCAR-5; experiment: Growth inhibition of human OVCAR5 cells after 48 hrs by SRB assay; assay type: functional; settings: OVCAR-5, 48 h
Summary of the method: (§2)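 NCI 60-panel five-dose assay at 0.01, 0.1, 1, 10 and 100 μM. Cells in RPMI 1640 with 5% FBS and 2 mM L-glutamine, preincubated 24 h, with time-zero plates TCA-fixed. Drug exposure 48 h at 37 °C. Read by SRB staining at 515 nm. GI50 is the concentration where [(Ti−Tz)/(C−Tz)]×100 = 50, taken from log concentration versus % growth curves.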

[3] = test system: SK-MEL-2; experiment: Growth inhibition of human SK-MEL-2 cells after 48 hrs by SRB assay; assay type: functional; settings: SK-MEL-2, 48 h
Summary of the method: (§3)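 NCI-60 panel cells grown in RPMI 1640 with 5% FBS and 2 mM L-glutamine, then seeded at 5000–40,000 cells/well by doubling time and preincubated for 24 h. Compound in DMSO was tested either at 10^-5 M alone or at 0.01–100 μM in five doses, for 48 h at 37 °C. Cells were fixed with cold TCA (10% final), stained with SRB, and read at 515 nm. GI50 was taken from % growth relative to time-zero and control wells.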

[4] = test system: K562; experiment: Growth inhibition of human K562 cells after 48 hrs by SRB assay; assay type: functional; settings: K562, 48 h; summary of the method: as §2
[5] = test system: UACC-62; experiment: Cytotoxicity against human UACC62 cells after 48 hrs by SRB assay; assay type: cell-based; settings: uacc-62, 48 h
Summary of the method: (§4)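 NCI-60 five-dose screen. Cells grown in RPMI 1640 with 5% FBS and 2 mM L-glutamine and pre-incubated 24 h; a time-zero plate is TCA-fixed. Drug added at 0.01, 0.1, 1, 10 and 100 µM (DMSO stock) for 48 h at 37 °C, 5% CO2. Fixed with cold TCA (10% final for adherent, 16% for suspension cells), stained with 0.4% SRB, A515. GI50, TGI and LC50 taken from dose-response curves.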

[6] = test system: SW-620; experiment: Growth inhibition of human SW620 cells after 48 hrs by SRB assay; assay type: functional; settings: SW-620, 48 h; summary of the method: as §3
[7] = test system: CAKI-1; experiment: Cytotoxicity against human Caki1 cells after 48 hrs by SRB assay; assay type: cell-based; settings: caki-1, 48 h; summary of the method: as §1
[8] = test system: SN12C; experiment: Growth inhibition of human SN12C cells after 48 hrs by SRB assay; assay type: functional; summary of the method: as §3
[9] = test system: U-251; experiment: Growth inhibition of human U251 cells after 48 hrs by SRB assay; assay type: functional; settings: U-251, 48 h; summary of the method: as §3
[10] = Cytotoxicity against human […] cells after 48 hrs by SRB assay; assay type: cell-based; summary of the method: as §1
[11] = test system: KM12; experiment: Cytotoxicity against human KM12 cells after 48 hrs by SRB assay; assay type: cell-based; settings: km12, 48 h; summary of the method: as §1
[12] = test system: HCC 2998; experiment: Growth inhibition of human HCC2998 cells after 48 hrs by SRB assay; assay type: functional; settings: HCC 2998, 48 h; summary of the method: as §2
[13] = test system: HCC 2998; experiment: Cytotoxicity against human HCC2998 cells after 48 hrs by SRB assay; assay type: cell-based; settings: hcc 2998, 48 h; summary of the method: as §1
[14] = test system: SNB-75; experiment: Growth inhibition of human SNB75 cells after 48 hrs by SRB assay; assay type: functional; settings: SNB-75, 48 h; summary of the method: as §3
[15] = test system: NCI-H460; experiment: Growth inhibition of human NCI-H460 cells after 48 hrs by SRB assay; assay type: functional; settings: NCI-H460, 48 h; summary of the method: as §2
[16] = test system: BT-549; experiment: Growth inhibition of human BT549 cells after 48 hrs by SRB assay; assay type: functional; settings: BT-549, 48 h; summary of the method: as §2
[17] = test system: HOP-62; experiment: Growth inhibition of human HOP62 cells after 48 hrs by SRB assay; assay type: functional; settings: HOP-62, 48 h; summary of the method: as §2
[18] = test system: MCF7; experiment: Cytotoxicity against human MCF7 cells after 48 hrs by SRB assay; assay type: cell-based; settings: mcf7, 48 h; summary of the method: as §1
[19] = Growth inhibition of human […] cells after 48 hrs by SRB assay; assay type: functional; summary of the method: as §2
[20] = test system: U-251; experiment: Cytotoxicity against human U251 cells after 48 hrs by SRB assay; assay type: cell-based; settings: u-251, 48 h; summary of the method: as §4
[21] = test system: NCI-H23; experiment: Cytotoxicity against human NCI-H23 cells after 48 hrs by SRB assay; assay type: cell-based; settings: nci-h23, 48 h; summary of the method: as §1
[22] = test system: LOX IMVI; experiment: Cytotoxicity against human LOXIMVI cells after 48 hrs by SRB assay; assay type: cell-based; summary of the method: as §1
[23] = test system: NCI-H23; experiment: Growth inhibition of human NCI-H23 cells after 48 hrs by SRB assay; assay type: functional; settings: NCI-H23, 48 h; summary of the method: as §2
[24] = test system: LOX IMVI; experiment: Growth inhibition of human LOXIMVI cells after 48 hrs by SRB assay; assay type: functional; summary of the method: as §2
[25] = test system: SNB-19; experiment: Cytotoxicity against human SNB19 cells after 48 hrs by SRB assay; assay type: cell-based; settings: snb-19, 48 h; summary of the method: as §4
[26] = test system: UO-31; experiment: Cytotoxicity against human UO31 cells after 48 hrs by SRB assay; assay type: cell-based; settings: uo-31, 48 h; summary of the method: as §4
[27] = test system: K562; experiment: Cytotoxicity against human K562 cells after 48 hrs by SRB assay; assay type: cell-based; settings: k562, 48 h; summary of the method: as §1
[28] = test system: KM12; experiment: Growth inhibition of human KM12 cells after 48 hrs by SRB assay; assay type: functional; settings: KM12, 48 h; summary of the method: as §2
[29] = test system: PC-3; experiment: Growth inhibition of human PC3 cells after 48 hrs by SRB assay; assay type: functional; settings: PC-3, 48 h; summary of the method: as §2
[30] = test system: SK-MEL-5; experiment: Growth inhibition of human SK-MEL-5 cells after 48 hrs by SRB assay; assay type: functional; settings: SK-MEL-5, 48 h; summary of the method: as §3
[31] = test system: CCRF-CEM; experiment: Cytotoxicity against human CCRF-CEM cells after 48 hrs by SRB assay; assay type: cell-based; summary of the method: as §1
[32] = test system: MOLT-4; experiment: Cytotoxicity against human MOLT4 cells after 48 hrs by SRB assay; assay type: cell-based; settings: molt-4, 48 h; summary of the method: as §1
[33] = Growth inhibition of human Hs 578T cells after 48 hrs by SRB assay; assay type: functional; summary of the method: as §2
[34] = test system: A498; experiment: Growth inhibition of human A498 cells after 48 hrs by SRB assay; assay type: functional; settings: A498, 48 h; summary of the method: as §2
[35] = test system: NCI-H460; experiment: Cytotoxicity against human NCI-H460 cells after 48 hrs by SRB assay; assay type: cell-based; settings: nci-h460, 48 h; summary of the method: as §1

## O=c1c2ccccc2nc(-c2ccco2)n1/N=C/c1ccccc1Cl
[1]
  LC50: > 100 µM
[2]
  GI50: 5.12 µM
  TGI: > 100 µM
[3]
  GI50: 6.86 µM
  TGI: > 100 µM
[4]
  GI50: > 100 µM
  TGI: > 100 µM
[5]
  LC50: > 100 µM
[6]
  GI50: 4.68 µM
  TGI: 12.7 µM
[7]
  LC50: > 100 µM
[8]
  GI50: 4.89 µM
  TGI: > 100 µM
[9]
  GI50: 4.12 µM
  TGI: 32.3 µM
[10]
  LC50: > 100 µM
[11]
  LC50: > 100 µM
[12]
  GI50: 5.68 µM
  TGI: > 100 µM
[13]
  LC50: > 100 µM
[14]
  GI50: 4.1 µM
  TGI: 7.51 µM
[15]
  GI50: 3.45 µM
  TGI: 8.41 µM
[16]
  GI50: 2.92 µM
  TGI: 6.8 µM
[17]
  GI50: 3.56 µM
  TGI: 13.7 µM
[18]
  LC50: > 100 µM
[19]
  GI50: > 100 µM
  TGI: > 100 µM
[20]
  LC50: > 100 µM
[21]
  LC50: > 100 µM
[22]
  LC50: > 100 µM
[23]
  GI50: 7.87 µM
  TGI: > 100 µM
[24]
  GI50: 4.54 µM
  TGI: > 100 µM
[25]
  LC50: > 100 µM
[26]
  LC50: > 100 µM
[27]
  LC50: > 100 µM
[28]
  GI50: 3.65 µM
  TGI: 25.4 µM
[29]
  GI50: 8.23 µM
  TGI: > 100 µM
[30]
  GI50: 5.56 µM
  TGI: 31.8 µM
[31]
  LC50: > 100 µM
[32]
  LC50: > 100 µM
[33]
  GI50: 15.2 µM
  TGI: > 100 µM
[34]
  GI50: 5.76 µM
  TGI: 16.7 µM
[35]
  LC50: > 100 µM
